Screening data from PubChem.
An excerpt weighted towards active compounds, which were near 0.89% of everything screened.
V-ATPase pHluor: alters yeast V-ATPase proton transport. S. cerevisiae, pHLuorin cytosolic pH fluorescence. response, % at 10 µM. 350,000 compounds, 0.37% hits; in the data active means response mostly above about 7.3%, no sharp cut-off; inactive means mostly below about 5.4%; further: actives read high
T cell modulator: T cell immune modulators affecting CD8 T cell-vesicle binding. 330,000 compounds, 0.068% hits. AID 2052. response (vesicle binding), % at 7 µM. 2C CD8+ T cell-vesicle binding, flow cytometry; hits give low values;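 active means response, share of CD8 T cells binding vesicles, and their 90th percentile fluorescence all below set limits, cut at about 80% in these data, passing the limit was not always enough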;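 further: values below 100% mean blocked vesicle binding to the CD8+ T cells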
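Read-out – percent CD8+ FL2 mean versus row control · System – murine 2C transgenic CD8+ T lymphocytes · Times – 1.5 h cell–vesicle binding at 37 °C, then 20 min icy labelling · Control set – naked vesicles low, QL9 vesicles with vehicle high · Detection – cytometric PE anti-B7-1 and Alexa647 anti-CD8 signals after 1% paraformaldehyde fixation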
MIN6 prolif: MIN6 beta-cell proliferation induction; MIN6 cells proliferation, ATPlite luminescence, 48 h; cells starved in 0.2% serum; 100% = growth in 10% serum; AID 2380; 330,000 compounds, 0.29% hits; proliferation, % at 10 µM;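 active means compounds whose signal lies at least 3.5 SD above the mean of all wells on their plate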;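 further: 0% = DMSO-treated cells in low-serum medium and 100% = 10% serum control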
Arr AP2 block: inhibitors of human beta-arrestin and AP2 interaction. FITC-arrestin peptide / GST-AP2 beads, flow cytometry; AP2 beta2 appendage carries R879A mutation. inhibition, % at 10 µM. 340,000 compounds, 0.31% hits. AID 504490;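 active means inhibition above a set limit, near 3 SD of compounds lacking own fluorescence, cut at about 54% in these data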;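 further: plate controls were DMSO wells for no effect and 5 µM unlabelled arrestin peptide for full effect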
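system = GST-tagged AP2 beta2-adaptin appendage (R879A) on 4 µm glutathione beads | reagent = FITC-labelled arrestin peptide probe, 50 nM final | schedule = compound with beads 12 min RT, then probe 1 h RT | signal = HyperCyt-sampled flow cytometry, FL1 channel, ex 488/em 535 nm | read-out = percent response from loss of bead-bound FITC fluorescence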
XiGFP reactiv: X-chromosome reactivation activator; XiGFP mouse fibroblasts, % GFP-positive cells imaging, 3 d; cells co-treated with 5-aza-dC sensitizer; scaled so ellipticine positive control = 100%; activation, % at 7.58 µM; 360,000 compounds, 0.055% hits;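 active means mean normalized replicate activation at least 10% and every replicate at or above 10%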;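 further: 0% = median of on-plate neutral control wells and 100% = ellipticine 6 µM median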
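Assay system: SV40-immortalized XiGFP fibroblast cells, line 68-5-11; buffer or medium: DMEM plus 5-aza-dC sensitizer; compound: one concentration, pinned; timing: compounds 3 days, fix/stain 15 min at room temperature; benchmarks: positive control ellipticine, 6 µM final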
NTR1 agonist: agonists of human neurotensin receptor NTR1; activation, % at 20 µM; 330,000 compounds, 0.17% hits; AID 493036; P30989; NTR1-U2OS beta-arrestin-GFP spot imaging, agonist mode;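 active means activation at or above 40% of the spot to cytoplasm intensity ratio, with at least 20 cells analyzed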;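 further: 0% = DMSO without peptide and 100% = 100 nM NTR1 peptide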
Target sequence (P30989 whole entry, looked up): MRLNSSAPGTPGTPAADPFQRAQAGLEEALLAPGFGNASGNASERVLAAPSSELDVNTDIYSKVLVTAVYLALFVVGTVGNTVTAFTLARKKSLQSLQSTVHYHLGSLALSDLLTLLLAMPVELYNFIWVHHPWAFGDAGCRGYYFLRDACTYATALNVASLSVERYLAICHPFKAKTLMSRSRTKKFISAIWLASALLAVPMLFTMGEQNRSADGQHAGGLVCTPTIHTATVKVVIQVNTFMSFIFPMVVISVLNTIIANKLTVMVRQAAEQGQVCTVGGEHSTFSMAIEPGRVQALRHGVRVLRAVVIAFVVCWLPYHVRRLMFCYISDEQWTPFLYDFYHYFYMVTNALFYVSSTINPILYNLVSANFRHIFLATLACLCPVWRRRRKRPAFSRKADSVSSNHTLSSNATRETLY
NTR1 ag conf: NTR1 (human) agonism, confirmed | shares compounds with NTR1 agonist | NTR1-U2OS beta-arrestin-GFP translocation imaging | activation, % at 20 µM | 480 compounds, 38% hits;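 active means mean activation at 20 µM of at least 40%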;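 further: 0% = DMSO without peptide and 100% = 100 nM NTR1 peptide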
* hit, by the source's call; i = inactive; . = not tested or not shown.

SMILES	V-ATPase pHluor	T cell modulator	MIN6 prolif	Arr AP2 block	XiGFP reactiv	NTR1 agonist	NTR1 ag conf
CN1[C@@H]2c3ccc(/C=C/c4ccccc4)c(=O)n3C[C@@H]2[C@@H](CO)[C@@H]1C(=O)N1CCCCC1	.	.	.	.	0.1	.	.
COc1ccc(C#Cc2cnc3c(c2)C(=O)N([C@@H](C)CO)C[C@@H](C)[C@@H](CN(C)C(=O)Nc2cccc(OC)c2)O3)cc1	.	.	.	.	-1.1	.	.
COc1cc(N/N=C(\C)c2ccc(O)c(C)c2)nc(-c2ccccc2)n1	-3.2	172.5	-4.8	9.5	0.1	53.2*	19.9
C[C@@H]1CN([C@@H](C)CO)C(=O)c2cccc(NC(=O)Nc3ccccc3)c2O[C@H]1CN(C)C(=O)Nc1ccc(F)cc1	.	.	.	.	-0.4	.	.
CCc1ccc2c(c1)C1(C(=O)N2)N2CCCC2C(C(=O)c2ccc3ccccc3c2)C12C(=O)Nc1ccccc12 (centres undefined)	0.8	147.2	-6.9	18.0	0.1	55.1*	87.3*
Cn1c(=O)oc2cc(S(=O)(=O)Nc3ccc(Cl)cc3)ccc21	4.4	192.3	-2.3	-1.1	0.0	1.3	.
CO[C@H]1CN(C)C(=O)c2ccc(NC(=O)Cc3ccccc3)cc2OC[C@H](C)N(CC2CC2)C[C@@H]1C	.	.	.	.	0.1	.	.
O=c1/c(=C\c2cccc(O)c2)sc2nc(-c3ccccc3)c(-c3ccccc3)n12	8.1	i	-6.1	-5.9	0.2	46.5*	41.5*
Cc1sc(NC(=O)c2ccco2)nc1-c1ccc2c(c1)CC(C)N2C(=O)C1CC1 (centres undefined)	-0.1	379.9	-5.1	24.9	.	71.1*	66.1*
O=C(Nc1ccc(-c2noc(CCc3ccccc3)n2)cc1)c1cccnc1	0.5	321.5	-3.8	.	.	66.7*	14.5
CCN(CCNCC(O)COc1ccccc1C(C)C)c1cccc(C)c1 (centres undefined)	-2.9	183.7	-6.5	-0.3	-0.1	53.5*	15.3
Cc1cc(F)ccc1S(=O)(=O)Nc1ccccc1C(=O)Nc1ccccc1-c1nc2ccccc2[nH]1	-0.2	172.8	-5.4	1.6	.	53.0*	72.3*
COc1ccccc1C(=O)Nc1ccc2c(c1)C(=O)N(C)[C@@H]1CC[C@@H](CC(=O)NCc3ccc(Cl)c(Cl)c3)O[C@H]1CO2	.	.	.	.	0.3	.	.
COc1cc2c3nnc(-c4ccc(F)cc4)c-3cn(Cc3cccc(F)c3)c2cc1OC	-0.1	164.6	-6.0	-22.4	.	64.8*	70.8*
N#C/C(=C\c1cn[nH]c1-c1ccc(Cl)cc1)C(=O)NCc1ccccc1	-1.6	251.5	-1.4	17.6	.	43.3*	9.2
C[C@H]1CN([C@@H](C)CO)C(=O)c2cccc(NC(=O)NC3CCCCC3)c2O[C@@H]1CN(C)S(=O)(=O)c1cn(C)cn1	.	.	.	.	0.0	.	.
c1ccc(C(c2ccccc2)N2CCN(c3nc4ccccc4n4cnnc34)CC2)cc1	.	292.7	-4.1	.	.	41.8*	49.6*
Cc1ccc(-c2ccc(/C=C3\C(=O)ON=C3c3ccccc3)o2)c([N+](=O)[O-])c1	1.5	709.3	-5.9	4.9	.	99.6*	85.1*
COc1ccc2c3c([nH]c2c1)[C@H](CO)N(Cc1ccncc1)CC31CCN(C(=O)CN(C)C)CC1	.	.	.	.	0.1	.	.
CCCCn1c(N)c(-c2nc3ccccc3s2)c2c([N+](=O)[O-])nn(C)c(=O)c21	0.0	269.9	-5.7	0.4	.	61.0*	5.3
COc1ccc2c3c([nH]c2c1)[C@H](CO)N(C(=O)C1CCC1)CC31CCN(C(=O)NC(C)C)CC1	.	.	.	.	-0.1	.	.
COc1ccc(OC)c(NC(=O)COC(=O)c2c3c(nc4ccccc24)CCCC3)c1	2.6	505.5	-4.9	8.5	.	40.7*	29.5
COC(=O)c1ccc2c(c1)C(C)(C)C(/C=C/c1ccccc1O)=[N+]2C	-3.8	582.4	-5.5	-2.8	.	49.7*	50.6*
O=C(CC(c1ccccc1)c1cc(Br)ccc1O)NCCN1CCOCC1 (centres undefined)	4.0	228.0	-3.0	1.4	.	43.4*	0.7
CN(CC(=O)Nc1ccc2c(c1)OCO2)CC(=O)Nc1ccc(F)c(F)c1F	1.6	238.3	0.6	-5.3	0.0	-2.1	.
SMILES	V-ATPase pHluor	T cell modulator	MIN6 prolif	Arr AP2 block	XiGFP reactiv	NTR1 agonist	NTR1 ag conf
COc1ccc(C(=O)/C=C2/C(=O)Nc3ccccc32)c(OC)c1	4.4	177.6	-7.0	7.3	0.0	52.2*	49.0*
CS(=O)(=O)N1C2CN(CC(F)(F)F)CC1C2c1ccc(Br)cc1 (centres undefined)	.	.	.	.	0.1	.	.
COc1cc2c3nnc(-c4ccc(F)cc4)c-3cn(Cc3ccc(C)cc3)c2cc1OC	-3.0	558.2	-6.3	-464.6	98.0*	111.8*	95.6*
O=C(NC1CCCC1)C(c1ccco1)N(C(=O)c1ccco1)c1ccccc1 (centres undefined)	9.5	487.9	-3.0	6.2	0.0	1.2	.
Cc1ccc(CNC(=O)CCNS(=O)(=O)c2ccc3c(c2)c(=O)n(C)c(=O)n3C)cc1	0.3	359.9	-2.2	1.8	.	-0.2	.
CN1CCN(C(=O)C[C@H]2CC[C@@H]3[C@@H](COc4ccc(NC(=O)C5CCCCC5)cc4C(=O)N3C)O2)CC1	.	.	.	.	0.0	.	.
COc1cccc(-c2nc(NC(C)C)c3ccccc3n2)c1O	-0.7	393.7	-4.5	-9.4	.	63.5*	-3.0
Cc1cccc(C(=O)NC(NCc2ccco2)C(Cl)(Cl)Cl)c1 (centres undefined)	-4.0	473.4	-1.8	10.9	.	2.1	.
CCOc1ccccc1N(CC(=O)Nc1ccc(OC)c(OC)c1)S(=O)(=O)c1ccccc1	3.1	213.5	1.2	13.8	0.0	-1.2	.
O=C(Nc1ccc2oc(-c3ccccc3F)nc2c1)c1ccc2c(c1)OCCO2	1.4	652.7	-4.2	5.9	.	45.9*	53.0*
CCC(=O)N1CC[C@@H]2[C@@H](CO)Nc3ccc(C#Cc4cccc(OC)c4)cc3[C@@H]21	.	.	.	.	0.0	.	.
Cc1ccc(O)c(-c2cc(-c3cccc(Br)c3)n[nH]2)c1	-1.9	170.9	-6.2	-11.4	0.0	54.5*	21.5
Cc1ccccc1C(=O)N1CCc2cc(-c3csc(NC(=O)CN4CCCC4)n3)ccc21	-3.8	357.9	-2.0	27.9	0.0	54.2*	4.3
COc1ccccc1-c1cn[nH]c1-c1ccc(OCc2ccccc2)cc1O	3.0	109.0	-5.8	28.2	6.1	56.8*	0.9
O=C(c1cnn2c(C(F)F)cc(-c3ccccc3)nc12)N1CCc2ccccc2C1	-2.9	423.1	0.1	5.6	0.3	8.5	.
